Source: ChEMBL document CHEMBL1156776, “Hybrid inhibitors of phosphatidylinositol 3-kinase (PI3K) and the mammalian target of rapamycin (mTOR): design, synthesis, and superior antitumor activity of novel wortmannin-rapamycin conjugates” (J Med Chem, 2010)
Activity calls are given as the source filed them. The rule behind the calls is not given here.

Tests used:
[1] = Solubility in water; format: physicochemical; conditions: buffer
[2] = system: U-87MG ATCC; assay: Antitumor activity against human U87MG cells xenografted in nude mouse assessed as inhibition of AKT S473 phosphorylation at 10 mg/kg, iv administered as single dose measured after 2 hrs; format: functional, organism-based; set-up: dose 10 mg/kg
Summary of the method: (§1)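 Nude mice bearing U87MG tumors got a single iv dose. Tumors were excised 2 h later and analysed by Western blot for phosphoproteins (AKT S473, T308) against vehicle-treated controls.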

[3] = system: U-87MG ATCC; assay: Antitumor activity against human U87MG cells xenografted in nude mouse assessed as inhibition of AKT T308 phosphorylation at 10 mg/kg, iv administered as single dose measured after 2 hrs; format: functional, organism-based; set-up: dose 10 mg/kg; summary of the method: as §1
[4] = system: U-87MG ATCC; assay: Antitumor activity against human U87MG cells xenografted in nude mouse assessed as inhibition of S6K phosphorylation at 10 mg/kg, iv administered as single dose measured after 2 hrs; format: functional, organism-based; set-up: dose 10 mg/kg
[5] = system: A498; assay: Antitumor activity against human A498 cells xenografted in nude mouse assessed as tumor growth inhibition at 25 mg/kg, iv once weekly
[6] = Inhibition of PI3K
[7] = molecular target: Serine/threonine-protein kinase mTOR (Homo sapiens) (UniProt P42345); assay: Inhibition of mTOR
[8] = Stability in mouse plasma assessed as compound remaining after 120 mins relative to basal level; format: ADME, cell-free; conditions: read-out: Stability
Summary of the method: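 Compound was incubated in heparinized plasma at 37 °C for 2 h. Samples taken at various time points were quenched with acetonitrile, dried under nitrogen and reconstituted in methanol/water 20:80. Intact compound was quantified by LC/MS.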

[9] = system: Plasma; assay: Stability in mouse plasma in presence of esterase inhibitor sodium fluoride; format: ADME, cell-free
Summary of the method: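 Compound was incubated in nude mouse plasma or whole blood at 37 °C for 2 h, with heparin or sodium fluoride/EDTA as anticoagulant. Time-point samples were quenched with acetonitrile, dried, reconstituted and analysed by LC/MS for parent and hydrolysis products.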

[10] = system: U-87MG ATCC; assay: Antitumor activity against human U87MG cells xenografted in nude mouse assessed as tumor growth inhibition at 3 mg/kg, iv once weekly; format: functional, organism-based; set-up: dose 3 mg/kg
Summary of the method: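 U87MG glioma xenografts in nude mice were staged and randomized (n = 10). Dosing was iv once weekly in D5W (days 0, 6 or days 0, 6, 13), with vehicle controls. Tumor volume was measured twice weekly.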

[11] = system: Plasma; assay: Stability in rat plasma after 5 hrs; format: ADME, cell-free
[12] = system: Plasma; assay: Stability in human plasma after 5 hrs; format: ADME, cell-free
[13] = system: Plasma; assay: Stability in mouse plasma after 5 hrs; format: ADME, cell-free
[14] = system: HT-29; assay: Antitumor activity against human HT-29 cells xenografted in nude mouse assessed as tumor growth inhibition at 5 mg/kg, iv once weekly; format: functional, organism-based; set-up: dose 5 mg/kg
Summary of the method: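 HT29 cells from ATCC, cultured by standard methods, grown as tumors in nude mice and randomized into groups (n = 10). Agent formulated in 5% dextrose in water and given iv once weekly. Vehicle-dosed controls. Tumor growth was monitored and analyzed as previously described.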

[15] = Solubility at pH 7.4; format: physicochemical; conditions: buffer

Question: For `CO[C@H]1C[C@@H]2CC[C@@H](C)[C@@](O)(O2)C(=O)C(=O)N2CCCC[C@H]2C(=O)O[C@H]([C@H](C)C[C@@H]2CC[C@@H](O)[C@H](OC)C2)CC(=O)[C@H](C)/C=C(\C)[C@@H](O)[C@@H](OC)C(=O)[C@H](C)C[C@H](C)/C=C/C=C/C=C/1C` [SIROLIMUS], which solubility [1] is on record?
Answer: Its solubility is “Insoluble”.

Question: And the Activity [2]?
Answer: Its Activity is “inactive”.

Question: And the Activity [3]?
Answer: The Activity was “inactive”.

Question: And the Activity [4]?
Answer: The Activity was “Active”.

Question: What about the Activity [5] of the same molecule?
Answer: Its Activity is “Active”.

Question: Which inhibition [6] does the source give for `COC[C@H]1OC(=O)/C(=C\N(C)CCCN(C)C)C2=C(O)C(=O)C3=C([C@H](OC(C)=O)C[C@]4(C)[C@@H](OC(=O)CCC(=O)O[C@@H]5CC[C@@H](C[C@@H](C)[C@@H]6CC(=O)[C@H](C)/C=C(\C)[C@@H](O)[C@@H](OC)C(=O)[C@H](C)C[C@H](C)/C=C/C=C/C=C(\C)[C@@H](OC)C[C@@H]7CC[C@@H](C)[C@@](O)(O7)C(=O)C(=O)N7CCCC[C@H]7C(=O)O6)C[C@H]5OC)CC[C@@H]34)[C@]21C` here?
Answer: Its inhibition is “inactive”.

Question: And the inhibition [7]?
Answer: Its inhibition is “inactive”.

Question: What about the remaining at 2 h [8] of the same molecule?
Answer: Its remaining at 2 h is 15%.

Question: And the Stability [9]?
Answer: The Stability was “Stable”.

Question: What about the Activity [10] of the same molecule?
Answer: The Activity was “Active”.

Question: Which results are given for `C=CCN(/C=C1\C(=O)O[C@H](COC)[C@@]2(C)C1=C(O)C(=O)C1=C2[C@H](OC(C)=O)C[C@]2(C)[C@@H](OC(=O)CCCCCCC(=O)O[C@@H]3CC[C@@H](C[C@@H](C)[C@@H]4CC(=O)[C@H](C)/C=C(\C)[C@@H](O)[C@@H](OC)C(=O)[C@H](C)C[C@H](C)/C=C/C=C/C=C(\C)[C@@H](OC)C[C@@H]5CC[C@@H](C)[C@@](O)(O5)C(=O)C(=O)N5CCCC[C@H]5C(=O)O4)C[C@H]3OC)CC[C@@H]12)CC=C`?
Answer: inhibition [6]: inactive; inhibition [7]: inactive; Stability [11]: Stable; Stability [12]: Stable; Stability [13]: Stable

Question: Which results are given for `COC[C@H]1OC(=O)/C(=C\N(C)CCCN(C)C)C2=C(O)C(=O)C3=C([C@H](OC(C)=O)C[C@]4(C)[C@@H](O)CC[C@@H]34)[C@]21C`?
Answer: Activity [14]: inactive; solubility [15]: > 10000 µg/mL
